Measured values published in ChEMBL document CHEMBL1671666, “Anti-human immunodeficiency virus activity, cross-resistance, cytotoxicity, and intracellular pharmacology of the 3'-azido-2',3'-dideoxypurine nucleosides” (Antimicrob Agents Chemother, 2009).
Counter-ions that a name gives are not always drawn. Values belong to the compound of their own block, whether it stands above or below them.

Experiments:
[1] = test system: Human immunodeficiency virus 1; assay: Antiviral activity against HIV1 infected in human HeLa P4/R5 cells assessed as inhibition of viral replication; assay type: functional, organism-based; details: Human immunodeficiency virus 1, HeLa
In short: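 Single-cycle assay in P4/R5 HeLa cells carrying an HIV LTR-driven, Tat-activated β-galactosidase gene. Cells kept in phenol red-free DMEM with 10% FBS and 0.5 μg/ml puromycin. Virus stock titred on these cells by threefold endpoint dilution (Reed-Muench). At least three independent experiments.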

[2] = test system: Human immunodeficiency virus 1; assay: Antiviral activity against HIV1 infected in human PBMC assessed as inhibition of viral replication; assay type: functional, organism-based
In short: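 PBMC from healthy seronegative donors, isolated on a Ficoll-Hypaque gradient and stimulated with PHA for 2-3 days before infection. At least three independent experiments.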

[3] = test system: Human immunodeficiency virus 1; assay: Antiviral activity against HIV1 infected in human MT2 cells assessed as inhibition of viral replication; assay type: functional, organism-based; details: Human immunodeficiency virus 1, MT2
[4] = molecular target: Human immunodeficiency virus type 1 reverse transcriptase (Human immunodeficiency virus 1) (UniProt Q72547); assay: Ratio of Kpol to Kd for HIV1 reverse transcriptase
In short: (§1)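 Pre-steady-state rapid quench with purified WT HIV-1 RT. Quenched with 0.5 M EDTA between 10 ms and 30 min. Products resolved on 7 M urea-16% polyacrylamide gels. Gives kpol and Kd; selectivity = (kpol/Kd)dNTP/(kpol/Kd)NRTI-TP. At least three independent experiments, mean ± SD.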

[5] = molecular target: Human immunodeficiency virus type 1 reverse transcriptase (Human immunodeficiency virus 1) (UniProt Q72547); assay: Selectivity, ratio of Kpol to Kd for dCTP to Kpol to Kd for compound at HIV1 reverse transcriptase; in short: as §1
[6] = molecular target: Human immunodeficiency virus type 1 reverse transcriptase (Human immunodeficiency virus 1, UniProt Q72547); assay: Binding affinity to HIV1 reverse transcriptase; in short: as §1
[7] = molecular target: Human immunodeficiency virus type 1 reverse transcriptase (Human immunodeficiency virus 1) (UniProt Q72547); assay: Activity at HIV1 reverse transcriptase measured after 30 mins; in short: as §1
[8] = Cytotoxicity against human CEM cells after 2 to 4 days by MTT assay; assay type: cell-based; details: CEM cells (CCRF-CEM)
In short: (§2)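 Log-phase cells seeded at 5 × 10³ to 5 × 10⁴ cells/well with 10-fold serial compound dilutions. Incubated 2-4 days; viability read by MTT staining. CC50 from concentration-response curves by the median effect method. Mean of at least three independent experiments.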

[9] = test system: Human immunodeficiency virus 1; assay: Antiviral activity against HIV1 harboring reverse transcriptase K65R mutant infected in human HeLa P4/R5 cells assessed as inhibition of viral replication; assay type: functional, organism-based; details: Human immunodeficiency virus 1, HeLa
In short: (§3)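 Single-replication-cycle assay in P4/R5 cells: HeLa stably carrying a Tat-activated β-galactosidase gene under an HIV LTR promoter, grown in phenol red-free DMEM with 10% FBS and 0.5 μg/ml puromycin. Virus stocks were titred in P4/R5 cells by threefold endpoint dilution (Reed–Muench).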

[10] = test system: Human immunodeficiency virus 1; assay: Antiviral activity against HIV1 harboring reverse transcriptase M41L/L210W/T215Y mutant infected in human HeLa P4/R5 cells assessed as inhibition of viral replication; assay type: functional, organism-based; details: Human immunodeficiency virus 1, HeLa; in short: as §3
[11] = test system: Human immunodeficiency virus 1; assay: Antiviral activity against HIV1 harboring reverse transcriptase diserine insert between residues 69 and 70 infected in human HeLa P4/R5 cells assessed as inhibition of viral replication; assay type: functional, organism-based; details: Human immunodeficiency virus 1, HeLa; in short: as §3
[12] = test system: Human immunodeficiency virus 1; assay: Antiviral activity against HIV1 harboring reverse transcriptase M41L/D67N/K70R/L210W/T215Y/K219Q mutant infected in human HeLa P4/R5 cells assessed as inhibition of viral replication; assay type: functional, organism-based; details: Human immunodeficiency virus 1, HeLa; in short: as §3
[13] = test system: Human immunodeficiency virus 1; assay: Antiviral activity against HIV1 harboring reverse transcriptase M184V mutant infected in human HeLa P4/R5 cells assessed as inhibition of viral replication; assay type: functional, organism-based; details: Human immunodeficiency virus 1, HeLa; in short: as §3
[14] = test system: Human immunodeficiency virus 1; assay: Antiviral activity against HIV1 harboring reverse transcriptase D67N/K70R/T215F/K219Q mutant infected in human HeLa P4/R5 cells assessed as inhibition of viral replication; assay type: functional, organism-based; details: Human immunodeficiency virus 1, HeLa; in short: as §3
[15] = test system: Human immunodeficiency virus 1; assay: Antiviral activity against HIV1 harboring reverse transcriptase M41L/D67N/K70R/T215F/K219Q mutant infected in human HeLa P4/R5 cells assessed as inhibition of viral replication; assay type: functional, organism-based; details: Human immunodeficiency virus 1, HeLa; in short: as §3
[16] = test system: Human immunodeficiency virus 1; assay: Antiviral activity against HIV1 harboring reverse transcriptase Q151M mutant infected in human HeLa P4/R5 cells assessed as inhibition of viral replication; assay type: functional, organism-based; details: Human immunodeficiency virus 1, HeLa; in short: as §3
[17] = Cytotoxicity against african green monkey Vero cells after 2 to 4 days by MTT assay; assay type: cell-based; details: chlorocebus sabaeus; in short: as §2
[18] = Cytotoxicity against human HeLa P4/R5 cells
[19] = test system: Human immunodeficiency virus 1; assay: Antiviral activity against HIV1 harboring reverse transcriptase L74V mutant infected in human HeLa P4/R5 cells assessed as inhibition of viral replication; assay type: functional, organism-based; details: Human immunodeficiency virus 1, HeLa; in short: as §3
[20] = Cytotoxicity against human PBMC after 2 to 4 days by MTT assay; assay type: cell-based; in short: as §2
[21] = Cytotoxicity against human MT2 cells after 2 to 4 days by MTT assay; assay type: cell-based; in short: as §2
[22] = test system: beta-actin DNA; assay: Mitochondrial toxicity in human HepG2 cells assessed as percent inhibition of beta-actin DNA at 100 uM after 14 days by real-time PCR; assay type: cell-based
In short: (§4)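 Low-passage HepG2 cells seeded at 5,000 cells/well on collagen-coated plates and cultured 14 days with 10 or 100 μM NRTI. mtDNA and β-actin DNA quantified by real-time PCR in duplicate; mtDNA normalized to β-actin and expressed relative to untreated cells. At least two independent experiments; ranges given.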

[23] = test system: HepG2; assay: Mitochondrial toxicity in human HepG2 cells assessed as percent mitochondrial DNA production at 10 uM after 14 days by real-time PCR relative to control; assay type: cell-based; details: hepg2, 336 h; in short: as §4
[24] = test system: HepG2; assay: Mitochondrial toxicity in human HepG2 cells assessed as percent mitochondrial DNA production at 100 uM after 14 days by real-time PCR relative to control; assay type: cell-based; details: hepg2, 336 h; in short: as §4
[25] = test system: HepG2; assay: Mitochondrial toxicity in human HepG2 cells assessed as percent lactic acid production at 10 uM after 14 days by real-time PCR relative to beta-actin DNA; assay type: cell-based; details: hepg2, 336 h
In short: (§5)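 HepG2 cells cultured 14 days with 10 or 100 μM NRTI. Lactic acid quantified with a D-/L-lactic acid enzymatic test kit and expressed relative to β-actin DNA and to untreated control.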

[26] = test system: Human immunodeficiency virus 1; assay: Ratio of IC50 for HIV1 harboring reverse transcriptase M184V mutant infected in human HeLa P4/R5 cells to wild type HIV1 infected in human HeLa P4/R5 cells; assay type: functional; in short: as §3
[27] = test system: beta-actin DNA; assay: Mitochondrial toxicity in human HepG2 cells assessed as percent inhibition of beta-actin DNA at 10 uM after 14 days by real-time PCR; assay type: cell-based; in short: as §4
[28] = test system: mitochondrial DNA; assay: Mitochondrial toxicity in human HepG2 cells assessed as percent inhibition of mitochondrial DNA at 100 uM after 14 days by real-time PCR; assay type: cell-based; in short: as §4
[29] = test system: Human immunodeficiency virus 1; assay: Ratio of IC50 for HIV1 harboring reverse transcriptase K65R mutant infected in human HeLa P4/R5 cells to wild type HIV1 infected in human HeLa P4/R5 cells; assay type: functional; in short: as §3
[30] = test system: mitochondrial DNA; assay: Mitochondrial toxicity in human HepG2 cells assessed as percent inhibition of mitochondrial DNA at 10 uM after 14 days by real-time PCR; assay type: cell-based; in short: as §4
[31] = test system: HepG2; assay: Mitochondrial toxicity in human HepG2 cells assessed as percent lactic acid production at 100 uM after 14 days by real-time PCR relative to beta-actin DNA; assay type: cell-based; details: hepg2, 336 h; in short: as §5
[32] = test system: Human immunodeficiency virus 1; assay: Ratio of IC50 for HIV1 harboring reverse transcriptase L74V mutant infected in human HeLa P4/R5 cells to wild type HIV1 infected in human HeLa P4/R5 cells; assay type: functional; in short: as §3
[33] = Half life in PHA-stimulated human PBMC after 12 hrs by LC-MS analysis; assay type: ADME, cell-based
[34] = molecular target: Human immunodeficiency virus type 1 reverse transcriptase (Human immunodeficiency virus 1) (UniProt Q72547); assay: Selectivity, ratio of Kpol to Kd for dGTP to Kpol to Kd for compound at HIV1 reverse transcriptase; in short: as §1

IC50 [1]: 5.7 µM
IC50 [2]: 0.1 µM
IC50 [3]: 1.9 µM
Compound: Cc1cn([C@H]2C=C[C@@H](CO)O2)c(=O)[nH]c1=O [STAVUDINE]

Ratio [4]: 0.2 µM⁻¹ s⁻¹
Selectivity ratio [5]: 6.7
Kd [6]: 2.7 µM
Activity [7]: 0.4 s⁻¹
Compound: Nc1ccn([C@H]2CC[C@@H](COP(=O)(O)OP(=O)(O)OP(=O)(O)O)O2)c(=O)n1 [DDCTP]

Ratio [4]: 1.1 µM⁻¹ s⁻¹
Activity [7]: 1.2 s⁻¹
Compound: Nc1ccn([C@H]2C[C@H](O)[C@@H](COP(=O)(O)OP(=O)(O)OP(=O)(O)O)O2)c(=O)n1

Compound: Nc1ncnc2c1ncn2[C@H]1C[C@H](O)[C@@H](COP(=O)(O)OP(=O)(O)OP(=O)(O)O)O1
Ratio [4]: 7.6 µM⁻¹ s⁻¹
Kd [6]: 3.2 µM
Activity [7]: 24.4 s⁻¹

Compound: Cc1cn([C@H]2C[C@H](N=[N+]=[N-])[C@@H](CO)O2)c(=O)[nH]c1=O [ZIDOVUDINE]
IC50 [1]: 0.19 µM
CC50 [8]: 86.2 µM
IC50 [9]: 0.21 µM
IC50 [10]: 10.4 µM
IC50 [11]: 205 µM
IC50 [12]: 58.6 µM
IC50 [13]: 0.18 µM
IC50 [14]: 11.9 µM
IC50 [15]: 96.7 µM
IC50 [3]: 0.031 µM
IC50 [16]: 214 µM
CC50 [17]: > 100 µM
CC50 [18]: > 270 µM
IC50 [19]: 0.21 µM
CC50 [20]: > 100 µM
CC50 [21]: 150 µM

Compound: Nc1nc2c(ncn2[C@H]2C[C@H](O)[C@@H](COP(=O)(O)OP(=O)(O)OP(=O)(O)O)O2)c(=O)[nH]1 [DEOXYGUANOSINE TRIPHOSPHATE]
Ratio [4]: 1.8 µM⁻¹ s⁻¹
Kd [6]: 4.2 µM
Activity [7]: 7.5 s⁻¹

IC50 [1]: 6.2 µM
IC50 [2]: 0.91 µM
IC50 [3]: 4.8 µM
Compound: Nc1nc(NC2CC2)c2ncn([C@H]3C=C[C@@H](CO)C3)c2n1 [ABACAVIR SULFATE]

Ratio [4]: 4.2 µM⁻¹ s⁻¹
Kd [6]: 2.2 µM
Activity [7]: 9.2 s⁻¹
Compound: Cc1cn([C@H]2C[C@H](O)[C@@H](COP(=O)(O)OP(=O)(O)OP(=O)(O)O)O2)c(=O)[nH]c1=O [DEOXYTHYMIDINE_TRIPHOSPHATE]

Compound: Nc1ccn([C@@H]2CS[C@H](CO)O2)c(=O)n1 [LAMIVUDINE]
IC50 [1]: 0.78 µM
inhibition at 336 h, 100 µM [22]: 94.3%
Activity [23]: 119%
IC50 [9]: 60.5 µM
Activity [24]: 0.6%
IC50 [13]: > 60 µM
Activity [25]: 105%
IC50 [2]: 0.03 µM
Ratio IC50 [26]: >75
inhibition at 336 h, 10 µM [27]: < 1%
inhibition at 336 h, 100 µM [28]: 100%
IC50 [3]: 0.6 µM
Ratio IC50 [29]: 77
inhibition at 336 h, 10 µM [30]: < 1%
Activity [31]: 416%

Compound: O=c1[nH]cnc2c1ncn2[C@H]1CC[C@@H](CO)O1 [DIDANOSINE]
IC50 [1]: 2.3 µM
Ratio IC50 [32]: 3.6
IC50 [9]: 6.3 µM
IC50 [13]: 4.6 µM
IC50 [2]: 0.1 µM
Ratio IC50 [26]: 2
IC50 [3]: 0.49 µM
Ratio IC50 [29]: 2.7
IC50 [19]: 8.3 µM

Ratio [4]: 1.7 µM⁻¹ s⁻¹
Kd [6]: 2.8 µM
half-life [33]: 8.9 h
Selectivity ratio [34]: 1.1
Activity [7]: 4.8 s⁻¹
Compound: [N-]=[N+]=N[C@H]1C[C@H](n2cnc3c(=O)[nH]c(N)nc32)O[C@@H]1COP(=O)(O)OP(=O)(O)OP(=O)(O)O
